The source made the active and inactive calls. No cut-off for these calls is given here.

Assay [1] addresses Induced myeloid leukemia cell differentiation protein Mcl-1/BH3-interacting domain death agonist (Homo sapiens, UniProt Q07820). The assay is described as follows: Inhibition of His-tagged MCL1 (unknown origin)/5-carboxyfluorescein-labeled Bid (unknown origin) protein protein interaction after 1 hr by fluorescence polarization assay. The gist of the method: (§1)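 Competition FP assay displacing a fluorescent-tagged BH3-domain probe (Bak peptide for Bcl-xL, Bid peptide for Mcl-1). Run in triplicate, with reference BH3-mimetic positive controls.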
For orientation: Polarisation of emitted light reports the rotation of a fluorescent probe.

A further assay relates to HUVEC (Homo sapiens). The assay is described as follows: Cytotoxicity against HUVEC cells up to 10 uM.
A further assay relates to KB. The assay is described as follows: Cytotoxicity against human KB cells up to 10 uM. The class given is functional, cell-based.
The target of another assay is Bcl-xL/BAK (Homo sapiens, UniProt Q07817). Kind of assay: Inhibition of His-tagged Bcl-xL (unknown origin)/5-carboxyfluorescein-labeled Bak (unknown origin) protein protein interaction after 1 hr by fluorescence polarization assay. The gist of the method: as §1
Bcl-xL/BAK, sequence (Q07817 whole entry): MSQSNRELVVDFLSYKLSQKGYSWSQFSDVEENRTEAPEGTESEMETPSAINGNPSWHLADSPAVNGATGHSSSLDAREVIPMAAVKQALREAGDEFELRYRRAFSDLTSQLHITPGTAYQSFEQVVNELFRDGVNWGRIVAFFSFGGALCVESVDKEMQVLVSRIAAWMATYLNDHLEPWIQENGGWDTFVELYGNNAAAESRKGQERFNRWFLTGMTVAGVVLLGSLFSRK
Bcl-xL/BAK, sequence (Q16611 whole entry, further chain): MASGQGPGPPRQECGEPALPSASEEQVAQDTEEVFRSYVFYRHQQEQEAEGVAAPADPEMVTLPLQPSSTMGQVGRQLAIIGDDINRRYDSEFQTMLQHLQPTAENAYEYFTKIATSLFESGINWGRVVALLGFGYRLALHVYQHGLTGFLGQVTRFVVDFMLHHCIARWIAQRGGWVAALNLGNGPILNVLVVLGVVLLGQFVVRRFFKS

Induced myeloid leukemia cell differentiation protein Mcl-1/BH3-interacting domain death agonist, sequence (Q07820 whole entry, the tested form may be a part): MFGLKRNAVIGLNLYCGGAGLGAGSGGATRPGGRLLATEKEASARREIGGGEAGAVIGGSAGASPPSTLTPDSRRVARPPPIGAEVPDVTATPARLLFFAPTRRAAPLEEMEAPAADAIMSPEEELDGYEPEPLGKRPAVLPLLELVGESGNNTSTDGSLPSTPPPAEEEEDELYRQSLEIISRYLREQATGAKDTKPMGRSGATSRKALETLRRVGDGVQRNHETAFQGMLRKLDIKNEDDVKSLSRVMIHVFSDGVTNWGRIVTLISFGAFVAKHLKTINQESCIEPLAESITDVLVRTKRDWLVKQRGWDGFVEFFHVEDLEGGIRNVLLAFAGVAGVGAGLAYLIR
Induced myeloid leukemia cell differentiation protein Mcl-1/BH3-interacting domain death agonist, sequence (P55957 whole entry, further chain, the tested form may be a part): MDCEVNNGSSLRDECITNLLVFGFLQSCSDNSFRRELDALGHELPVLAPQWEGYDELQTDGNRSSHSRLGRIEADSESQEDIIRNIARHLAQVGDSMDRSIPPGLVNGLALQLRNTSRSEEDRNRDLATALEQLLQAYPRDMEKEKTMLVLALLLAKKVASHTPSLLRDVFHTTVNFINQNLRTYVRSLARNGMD

As a reminder, the Ki is a dissociation constant, usually derived from enzyme kinetics or from competition with a known ligand. A higher Ki goes with lower affinity. For the molecule `COC1=C(O)C(=O)/C(=C(\O)[C@@H]2CC=C(CCC=C(C)C)C[C@H]2c2ccccc2)C(=O)C1=O`, the Ki in assay [1] was found to be 2.4 µM; on Bcl-xL/BAK, 4.8 µM. For the same molecule, the result in the assay with HUVEC (Homo sapiens) and in the assay with KB was inactive.
As to `CC(=O)C1CC=C(CCC=C(C)C)CC1c1ccccc1` (racemic), the results for the Ki (in assay [1]; at Bcl-xL/BAK) were over 33 µM and over 23 µM, respectively. For the same molecule, the result with HUVEC (Homo sapiens) and with KB was inactive.
For `CC(=O)C1CC(CCC=C(C)C)=CCC1c1ccccc1` (racemic), the Ki was over 33 µM in assay [1] and over 23 µM on Bcl-xL/BAK. The outcome in the assay with HUVEC (Homo sapiens) and with KB was inactive.
Turning to `COc1cc(/C=C/c2ccccc2)oc(=O)c1` [DESMETHOXYYANGONIN], the figures for the Ki (in assay [1]; on Bcl-xL/BAK) were over 33 µM and over 23 µM, respectively. Moreover, the outcome in the assay on HUVEC (Homo sapiens) and in the assay on KB was inactive.
On to `COC1=C(O)C(=O)/C(=C(\O)C2CC=C(CCC=C(C)C)CC2c2ccccc2)C(=O)C1=O` (racemic), for which the Ki was determined as 3.1 µM in assay [1] and 17.5 µM at Bcl-xL/BAK. Further, the outcome with HUVEC (Homo sapiens) and in the assay with KB was inactive.
For `CC(C)=CCCC1=CCC(C(=O)O)C(c2ccccc2)C1` (racemic), the inhibitory constant (Ki) in assay [1] was over 33 µM; on Bcl-xL/BAK it was over 23 µM. The result in the assay on HUVEC (Homo sapiens) and in the assay on KB was inactive.
On to `COc1c(O)c2c(c(O)c1OC)C(=O)C[C@H](c1ccccc1)O2`, for which the Ki was over 33 µM in assay [1] and over 23 µM on Bcl-xL/BAK. Besides, the outcome in the assay on HUVEC (Homo sapiens) and with KB was inactive.
`COC1=C(OC)C(=O)C2=C(O[C@@H](c3ccccc3)CC2=O)C1=O`: the values for the Ki (in assay [1]; on Bcl-xL/BAK) were over 33 µM and over 23 µM, respectively. The result in the assay on HUVEC (Homo sapiens) and with KB was inactive.
On to `COC1=C(O)C(=O)/C(=C(\O)[C@H]2CC=C(CCC=C(C)C)C[C@@H]2c2ccccc2)C(=O)C1=O`, for which the Ki is 7.4 µM in assay [1] and over 23 µM on Bcl-xL/BAK. Besides, the outcome with HUVEC (Homo sapiens) and in the assay on KB was inactive.
For `CC(C)=CCC[C@H](C)[C@@H]1C=C[C@]2(C(=O)O)[C@@H](CC(C)=C[C@H]2/C=C(\C)C2CCC(C(=O)O)CC2)C1` (some centres not stated), the Ki at Bcl-xL/BAK was found to be 2.6 µM.
